Results pooled from the literature.
Protocols differ between the studies behind these lines.
Target: Serine/threonine-protein kinase Sgk3 (SGK3, Homo sapiens, UniProt Q96BR1)
Sequence (Q96BR1 1-496, as in one of the studies): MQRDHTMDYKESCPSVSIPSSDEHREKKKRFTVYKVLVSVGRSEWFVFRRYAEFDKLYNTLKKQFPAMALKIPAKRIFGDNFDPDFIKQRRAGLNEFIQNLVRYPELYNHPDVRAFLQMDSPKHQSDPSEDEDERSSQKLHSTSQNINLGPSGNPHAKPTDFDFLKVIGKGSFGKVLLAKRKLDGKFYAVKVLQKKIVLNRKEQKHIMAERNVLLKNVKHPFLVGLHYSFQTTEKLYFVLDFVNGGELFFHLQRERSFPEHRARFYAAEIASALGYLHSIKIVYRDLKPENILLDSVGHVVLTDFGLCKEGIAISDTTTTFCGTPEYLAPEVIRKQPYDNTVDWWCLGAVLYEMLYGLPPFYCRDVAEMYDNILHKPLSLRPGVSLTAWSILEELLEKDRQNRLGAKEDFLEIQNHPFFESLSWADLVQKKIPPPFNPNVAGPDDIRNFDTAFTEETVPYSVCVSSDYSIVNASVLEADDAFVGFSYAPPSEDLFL

| assay | conditions | remaining binding | Structure (SMILES) |
| --- | --- | --- | --- |
| binding, competition with immobilised ligand | 1 µM | 100% | Nc1ncc2c(n1)-c1c([nH]c3ccc(C#CC4CC4)cc13)CCCC2 |
| cell-free assay, competition with immobilised ligand | 5 µM | 100% | COc1ncc2cc3ccccc3nc2c1C#N |
| binding, competition with immobilised ligand | 1 µM | 78% | O=C(NCC1CCOCC1)c1n[nH]cc1NC(=O)c1c(F)cccc1F |
| binding, competition with immobilised ligand | 5 µM | 70% | FC(F)(F)Oc1cccc(-c2cnc3ccc(-c4ccncc4)nn23)c1 |
| binding | 1 µM | 79% | CN(C)c1nccc(-c2cnc3ncccn23)n1 |
| binding, competition with immobilised ligand | 1 µM | 7.3% | Cc1cnc(Nc2ccc(C(=O)N3CCC(N4CCCC4)CC3)cc2)nc1-c1cc2ccccc2s1 |
| binding | 1 µM | 100% | N[C@@H]1CCN(c2nccc(-c3cnn4ncccc34)n2)C1 |
| binding, competition with immobilised ligand | 1 µM | 82% | CNC(=O)[C@@H]1CC[C@@H](n2c(-c3ccc4cnccc4c3)nc3ccc(C(=O)NCc4cccc(C(N)=O)c4)cc32)C1 |
| cell-free assay, competition with immobilised ligand | 1 µM | 81% | CCC(=N\O)/C(C)=C/c1ccc(F)cc1 |
| binding, competition with immobilised ligand | 0.1 µM | 93% | C[C@@H](c1ccc(-n2cnc3c(N)ncnc32)cc1)N1CCc2nn(C)c(Cc3ccccc3)c2C1=O |
| cell-free assay, competition with immobilised ligand | 1 µM | 99% | O=C(NCc1ncc(C(F)(F)F)cc1Cl)c1ccc2c(c1)C1(CCS(=O)(=O)CC1)[C@H](C1CC1)N2S(=O)(=O)c1ccc(F)cc1 |
| binding | 1 µM | 95% | COc1ccnn2ncc(-c3ccnc(N(C)C)n3)c12 |
| cell-free assay, competition with immobilised ligand | 0.1 µM | 90% | Cn1cc(Cl)c2c(Oc3c(F)cc(Nc4cc(Cl)nc(N)n4)cc3F)ccnc21 |
| binding, competition with immobilised ligand | 1 µM | 4.7% | O=C(c1ccc(Nc2ncc(Cl)c(-c3ccc(Cl)s3)n2)cc1)N1CCC(N2CCCC2)CC1 |
| binding | 1 µM | 100% | Cc1cnn2ncc(-c3ccnc(N(C)C)n3)c2c1 |
| cell-free assay, competition with immobilised ligand | 1 µM | 100% | O=C(Nc1cnc(Oc2ccc(F)cc2)nc1)N1CCc2ncccc2[C@@H]1c1ccc(F)cc1 |
| binding | 1 µM | 89% | F[C@@H]1CCN(c2nccc(-c3cnn4ncccc34)n2)C1 |
| cell-free assay, competition with immobilised ligand | 0.1 µM | 92% | O=C(NCCCC1CCCCC1)c1ccc(CNC(=O)c2cnn(-c3ccccc3)c2C(F)(F)F)cc1 |
| binding, competition with immobilised ligand | 1 µM | 5.6% | O=C(c1ccc(Nc2ncc(Cl)c(-c3cc4ccccc4s3)n2)cc1)N1CCC(N2CCCC2)CC1 |
| binding | 1 µM | 100% | CN(C)c1nccc(-c2cnn3ncccc23)n1 |
| cell-free assay, competition with immobilised ligand | 1 µM | 94% | Cc1c(NC(=O)c2cc(C(N)=O)nc3cc(F)ccc23)c(C(F)(F)F)nn1Cc1ccc(C(C)(C)C)cc1 |
